Laboratory results published in ChEMBL document CHEMBL5653631, “A Potent and Selective ULK1 Inhibitor Suppresses Autophagy and Sensitizes Cancer Cells to Nutrient Stress” (iScience, 2018).

Assays:
[1] = molecular target: Myosin light chain kinase, smooth muscle (Homo sapiens) (UniProt Q15746); assay: Inhibition of human recombinant smMLCK at 40 nM in presence of ATP by radiometric assay relative to control
[2] = molecular target: Serine/threonine-protein kinase MARK1 (Homo sapiens) (UniProt Q9P0L2); assay: Inhibition of human recombinant MARK1 at 40 nM in presence of ATP by radiometric assay relative to control
Serine/threonine-protein kinase MARK1 (Homo sapiens), sequence (Q9P0L2 whole entry, looked up): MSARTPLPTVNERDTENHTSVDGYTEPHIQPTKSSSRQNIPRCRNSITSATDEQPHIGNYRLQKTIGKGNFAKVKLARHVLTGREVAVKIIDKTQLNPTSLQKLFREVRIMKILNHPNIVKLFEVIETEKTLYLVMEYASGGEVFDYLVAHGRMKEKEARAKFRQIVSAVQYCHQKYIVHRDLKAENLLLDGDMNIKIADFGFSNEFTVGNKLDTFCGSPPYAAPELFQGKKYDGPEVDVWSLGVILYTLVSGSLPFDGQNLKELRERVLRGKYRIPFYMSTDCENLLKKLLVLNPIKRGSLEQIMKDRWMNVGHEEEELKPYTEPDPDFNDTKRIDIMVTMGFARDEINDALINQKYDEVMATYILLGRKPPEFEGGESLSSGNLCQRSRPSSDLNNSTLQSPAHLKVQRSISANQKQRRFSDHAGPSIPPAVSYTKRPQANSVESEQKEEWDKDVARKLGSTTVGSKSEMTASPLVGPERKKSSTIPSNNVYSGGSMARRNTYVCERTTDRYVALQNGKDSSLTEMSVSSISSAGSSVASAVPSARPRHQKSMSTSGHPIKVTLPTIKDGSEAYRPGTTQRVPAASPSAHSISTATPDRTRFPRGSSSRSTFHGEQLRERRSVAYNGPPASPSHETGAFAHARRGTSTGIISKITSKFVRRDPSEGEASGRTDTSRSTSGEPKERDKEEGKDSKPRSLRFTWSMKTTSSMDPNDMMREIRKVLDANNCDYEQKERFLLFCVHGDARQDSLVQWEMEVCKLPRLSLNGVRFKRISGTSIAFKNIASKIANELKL

[3] = molecular target: ALK tyrosine kinase receptor (Homo sapiens) (UniProt Q9UM73); assay: Inhibition of human recombinant ALK at 40 nM related to control ULK1
Outline: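 Radiometric activity assays in a panel of 327 human recombinant kinases, each run in duplicate at one inhibitor concentration. Activity remaining is expressed as percent of vehicle control, and percent inhibition is calculated as 100% minus percent activity remaining.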

[4] = molecular target: Serine/threonine-protein kinase PRP4 homolog (Homo sapiens) (UniProt Q13523); assay: Inhibition of human recombinant PRP4 at 40 nM in presence of ATP by radiometric assay relative to control
[5] = molecular target: Serine/threonine-protein kinase 35 (Homo sapiens) (UniProt Q8TDR2); assay: Inhibition of human recombinant CLIK1 at 15 nM related to control ULK1
[6] = molecular target: Calcium/calmodulin-dependent protein kinase type 1G (Homo sapiens) (UniProt Q96NX5); assay: Inhibition of human recombinant CaMK1g at 15 nM related to control ULK1
Calcium/calmodulin-dependent protein kinase type 1G (Homo sapiens), sequence (Q96NX5 whole entry): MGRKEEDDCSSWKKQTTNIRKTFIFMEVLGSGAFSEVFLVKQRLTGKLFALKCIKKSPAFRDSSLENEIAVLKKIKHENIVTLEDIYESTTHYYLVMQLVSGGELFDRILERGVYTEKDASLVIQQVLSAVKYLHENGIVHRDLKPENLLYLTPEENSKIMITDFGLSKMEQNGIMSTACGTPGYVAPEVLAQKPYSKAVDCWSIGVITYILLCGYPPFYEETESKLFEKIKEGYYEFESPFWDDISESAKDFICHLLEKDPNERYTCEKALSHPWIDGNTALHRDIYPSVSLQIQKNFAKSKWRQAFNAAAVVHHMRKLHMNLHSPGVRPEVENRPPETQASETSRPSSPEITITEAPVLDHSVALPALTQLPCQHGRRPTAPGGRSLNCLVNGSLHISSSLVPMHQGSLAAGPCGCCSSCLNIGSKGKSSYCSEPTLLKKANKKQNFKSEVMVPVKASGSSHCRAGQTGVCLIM

[7] = molecular target: Vascular endothelial growth factor receptor 3 (Homo sapiens) (UniProt P35916); assay: Inhibition of human recombinant FLT4 at 15 nM in presence of ATP by radiometric assay relative to control
Vascular endothelial growth factor receptor 3 (Homo sapiens), sequence (P35916 whole entry): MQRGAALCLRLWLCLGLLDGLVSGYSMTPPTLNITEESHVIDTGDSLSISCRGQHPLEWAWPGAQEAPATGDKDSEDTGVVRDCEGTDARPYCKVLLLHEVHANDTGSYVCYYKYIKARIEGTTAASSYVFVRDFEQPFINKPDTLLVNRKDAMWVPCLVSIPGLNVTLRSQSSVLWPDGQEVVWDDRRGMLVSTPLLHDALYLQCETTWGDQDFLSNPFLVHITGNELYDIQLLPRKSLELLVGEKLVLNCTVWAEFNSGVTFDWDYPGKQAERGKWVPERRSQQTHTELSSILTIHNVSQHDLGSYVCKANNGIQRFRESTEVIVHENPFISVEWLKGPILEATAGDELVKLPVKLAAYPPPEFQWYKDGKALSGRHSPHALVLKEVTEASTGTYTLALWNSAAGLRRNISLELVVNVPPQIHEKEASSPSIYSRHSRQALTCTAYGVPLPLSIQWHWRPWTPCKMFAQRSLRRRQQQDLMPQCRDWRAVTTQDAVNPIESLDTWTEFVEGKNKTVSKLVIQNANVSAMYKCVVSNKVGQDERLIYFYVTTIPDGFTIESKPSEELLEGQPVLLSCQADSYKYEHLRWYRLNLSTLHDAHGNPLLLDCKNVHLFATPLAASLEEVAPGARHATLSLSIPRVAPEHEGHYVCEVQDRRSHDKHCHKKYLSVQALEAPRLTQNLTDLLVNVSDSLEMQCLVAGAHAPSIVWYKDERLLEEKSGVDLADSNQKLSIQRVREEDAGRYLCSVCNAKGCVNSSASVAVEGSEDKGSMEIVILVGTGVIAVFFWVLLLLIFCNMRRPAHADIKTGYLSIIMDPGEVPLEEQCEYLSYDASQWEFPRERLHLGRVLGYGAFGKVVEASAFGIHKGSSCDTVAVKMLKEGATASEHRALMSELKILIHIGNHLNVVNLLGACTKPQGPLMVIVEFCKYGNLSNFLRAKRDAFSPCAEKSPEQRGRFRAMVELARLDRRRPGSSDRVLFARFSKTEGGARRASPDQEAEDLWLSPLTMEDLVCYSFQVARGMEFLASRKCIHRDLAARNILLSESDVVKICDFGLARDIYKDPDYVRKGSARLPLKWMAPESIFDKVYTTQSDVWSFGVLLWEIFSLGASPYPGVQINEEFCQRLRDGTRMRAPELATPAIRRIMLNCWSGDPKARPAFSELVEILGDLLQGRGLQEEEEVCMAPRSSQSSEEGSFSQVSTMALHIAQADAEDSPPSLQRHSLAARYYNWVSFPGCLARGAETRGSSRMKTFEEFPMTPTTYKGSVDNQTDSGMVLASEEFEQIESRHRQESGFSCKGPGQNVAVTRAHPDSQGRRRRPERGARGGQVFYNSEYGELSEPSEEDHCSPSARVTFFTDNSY

[8] = molecular target: Protein kinase C theta type (Homo sapiens) (UniProt Q04759); assay: Inhibition of human recombinant PKCt at 500 nM related to control ULK1
[9] = molecular target: T1, SNF-related serine/threonine-protein kinase (Homo sapiens) (UniProt Q9NRH2); assay: Inhibition of human recombinant SNRK at 500 nM in presence of ATP by radiometric assay relative to control
T1 sequence (whole entry): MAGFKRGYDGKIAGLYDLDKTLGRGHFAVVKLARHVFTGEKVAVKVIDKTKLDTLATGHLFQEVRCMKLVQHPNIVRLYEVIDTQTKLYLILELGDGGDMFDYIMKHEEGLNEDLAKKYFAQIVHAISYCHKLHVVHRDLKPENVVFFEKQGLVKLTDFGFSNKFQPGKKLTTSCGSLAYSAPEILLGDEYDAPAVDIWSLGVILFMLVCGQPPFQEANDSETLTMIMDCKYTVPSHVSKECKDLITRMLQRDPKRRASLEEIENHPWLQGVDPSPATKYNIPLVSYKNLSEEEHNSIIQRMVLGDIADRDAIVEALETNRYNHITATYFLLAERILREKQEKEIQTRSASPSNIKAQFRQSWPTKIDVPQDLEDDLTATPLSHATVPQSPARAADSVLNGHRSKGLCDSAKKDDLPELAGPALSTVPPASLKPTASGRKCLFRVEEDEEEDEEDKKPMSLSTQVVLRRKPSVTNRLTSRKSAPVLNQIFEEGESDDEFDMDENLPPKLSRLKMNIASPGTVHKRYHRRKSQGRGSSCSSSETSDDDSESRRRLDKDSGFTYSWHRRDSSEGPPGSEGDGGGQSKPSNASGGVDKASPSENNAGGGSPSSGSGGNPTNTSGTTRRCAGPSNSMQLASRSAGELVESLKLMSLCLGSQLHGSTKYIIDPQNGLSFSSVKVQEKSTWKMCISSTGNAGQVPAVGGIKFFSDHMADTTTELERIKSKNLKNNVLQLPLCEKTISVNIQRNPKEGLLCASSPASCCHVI

[10] = molecular target: Proto-oncogene tyrosine-protein kinase Src (Homo sapiens) (UniProt P12931); assay: Inhibition of human recombinant SRC at 500 nM in presence of ATP by radiometric assay relative to control
Proto-oncogene tyrosine-protein kinase Src (Homo sapiens), sequence (P12931 2-536 limits assumed): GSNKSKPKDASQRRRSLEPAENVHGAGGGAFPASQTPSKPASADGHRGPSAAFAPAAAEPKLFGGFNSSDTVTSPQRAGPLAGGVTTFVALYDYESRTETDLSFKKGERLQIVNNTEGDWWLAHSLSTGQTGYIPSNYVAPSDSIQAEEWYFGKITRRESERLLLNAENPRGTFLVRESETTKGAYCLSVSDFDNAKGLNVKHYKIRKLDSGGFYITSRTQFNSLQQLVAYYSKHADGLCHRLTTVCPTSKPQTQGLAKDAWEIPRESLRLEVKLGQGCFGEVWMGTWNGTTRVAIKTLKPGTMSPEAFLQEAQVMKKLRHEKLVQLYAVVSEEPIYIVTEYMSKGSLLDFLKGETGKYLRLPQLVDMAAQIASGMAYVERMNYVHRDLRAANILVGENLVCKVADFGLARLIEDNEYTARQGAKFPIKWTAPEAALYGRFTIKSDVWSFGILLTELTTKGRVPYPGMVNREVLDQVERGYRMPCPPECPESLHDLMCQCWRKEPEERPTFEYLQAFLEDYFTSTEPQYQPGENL

[11] = molecular target: T2, Ephrin type-B receptor 3 (Homo sapiens) (UniProt P54753); assay: Inhibition of human recombinant EphB3 at 500 nM in presence of ATP by radiometric assay relative to control
T2 sequence (whole entry): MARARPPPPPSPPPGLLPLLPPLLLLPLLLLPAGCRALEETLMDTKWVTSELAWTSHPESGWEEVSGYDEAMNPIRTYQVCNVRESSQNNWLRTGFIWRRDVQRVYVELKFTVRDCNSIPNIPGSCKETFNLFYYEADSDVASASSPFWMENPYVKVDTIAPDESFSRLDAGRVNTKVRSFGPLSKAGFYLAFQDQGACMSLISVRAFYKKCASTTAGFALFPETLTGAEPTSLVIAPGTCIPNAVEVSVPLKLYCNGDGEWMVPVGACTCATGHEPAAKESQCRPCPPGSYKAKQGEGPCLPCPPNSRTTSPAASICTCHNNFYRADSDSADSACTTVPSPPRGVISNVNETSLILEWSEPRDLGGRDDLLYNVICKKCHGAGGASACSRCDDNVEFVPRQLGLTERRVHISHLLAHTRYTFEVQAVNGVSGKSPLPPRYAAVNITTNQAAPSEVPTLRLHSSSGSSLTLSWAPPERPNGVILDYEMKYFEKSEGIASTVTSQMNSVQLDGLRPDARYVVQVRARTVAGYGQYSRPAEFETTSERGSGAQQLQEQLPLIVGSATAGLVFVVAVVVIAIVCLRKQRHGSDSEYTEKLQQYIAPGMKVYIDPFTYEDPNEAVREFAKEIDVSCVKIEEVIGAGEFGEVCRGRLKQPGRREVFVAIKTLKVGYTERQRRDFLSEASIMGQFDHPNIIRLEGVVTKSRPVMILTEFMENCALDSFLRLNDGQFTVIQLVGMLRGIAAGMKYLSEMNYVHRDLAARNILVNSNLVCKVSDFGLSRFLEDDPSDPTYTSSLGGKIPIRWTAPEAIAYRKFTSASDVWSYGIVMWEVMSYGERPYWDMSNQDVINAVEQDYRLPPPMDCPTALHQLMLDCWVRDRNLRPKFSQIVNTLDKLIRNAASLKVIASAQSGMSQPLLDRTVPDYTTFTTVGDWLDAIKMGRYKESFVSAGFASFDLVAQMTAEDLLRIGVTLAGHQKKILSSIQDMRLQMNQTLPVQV

Myosin light chain kinase, smooth muscle (Homo sapiens), sequence (Q15746 whole entry): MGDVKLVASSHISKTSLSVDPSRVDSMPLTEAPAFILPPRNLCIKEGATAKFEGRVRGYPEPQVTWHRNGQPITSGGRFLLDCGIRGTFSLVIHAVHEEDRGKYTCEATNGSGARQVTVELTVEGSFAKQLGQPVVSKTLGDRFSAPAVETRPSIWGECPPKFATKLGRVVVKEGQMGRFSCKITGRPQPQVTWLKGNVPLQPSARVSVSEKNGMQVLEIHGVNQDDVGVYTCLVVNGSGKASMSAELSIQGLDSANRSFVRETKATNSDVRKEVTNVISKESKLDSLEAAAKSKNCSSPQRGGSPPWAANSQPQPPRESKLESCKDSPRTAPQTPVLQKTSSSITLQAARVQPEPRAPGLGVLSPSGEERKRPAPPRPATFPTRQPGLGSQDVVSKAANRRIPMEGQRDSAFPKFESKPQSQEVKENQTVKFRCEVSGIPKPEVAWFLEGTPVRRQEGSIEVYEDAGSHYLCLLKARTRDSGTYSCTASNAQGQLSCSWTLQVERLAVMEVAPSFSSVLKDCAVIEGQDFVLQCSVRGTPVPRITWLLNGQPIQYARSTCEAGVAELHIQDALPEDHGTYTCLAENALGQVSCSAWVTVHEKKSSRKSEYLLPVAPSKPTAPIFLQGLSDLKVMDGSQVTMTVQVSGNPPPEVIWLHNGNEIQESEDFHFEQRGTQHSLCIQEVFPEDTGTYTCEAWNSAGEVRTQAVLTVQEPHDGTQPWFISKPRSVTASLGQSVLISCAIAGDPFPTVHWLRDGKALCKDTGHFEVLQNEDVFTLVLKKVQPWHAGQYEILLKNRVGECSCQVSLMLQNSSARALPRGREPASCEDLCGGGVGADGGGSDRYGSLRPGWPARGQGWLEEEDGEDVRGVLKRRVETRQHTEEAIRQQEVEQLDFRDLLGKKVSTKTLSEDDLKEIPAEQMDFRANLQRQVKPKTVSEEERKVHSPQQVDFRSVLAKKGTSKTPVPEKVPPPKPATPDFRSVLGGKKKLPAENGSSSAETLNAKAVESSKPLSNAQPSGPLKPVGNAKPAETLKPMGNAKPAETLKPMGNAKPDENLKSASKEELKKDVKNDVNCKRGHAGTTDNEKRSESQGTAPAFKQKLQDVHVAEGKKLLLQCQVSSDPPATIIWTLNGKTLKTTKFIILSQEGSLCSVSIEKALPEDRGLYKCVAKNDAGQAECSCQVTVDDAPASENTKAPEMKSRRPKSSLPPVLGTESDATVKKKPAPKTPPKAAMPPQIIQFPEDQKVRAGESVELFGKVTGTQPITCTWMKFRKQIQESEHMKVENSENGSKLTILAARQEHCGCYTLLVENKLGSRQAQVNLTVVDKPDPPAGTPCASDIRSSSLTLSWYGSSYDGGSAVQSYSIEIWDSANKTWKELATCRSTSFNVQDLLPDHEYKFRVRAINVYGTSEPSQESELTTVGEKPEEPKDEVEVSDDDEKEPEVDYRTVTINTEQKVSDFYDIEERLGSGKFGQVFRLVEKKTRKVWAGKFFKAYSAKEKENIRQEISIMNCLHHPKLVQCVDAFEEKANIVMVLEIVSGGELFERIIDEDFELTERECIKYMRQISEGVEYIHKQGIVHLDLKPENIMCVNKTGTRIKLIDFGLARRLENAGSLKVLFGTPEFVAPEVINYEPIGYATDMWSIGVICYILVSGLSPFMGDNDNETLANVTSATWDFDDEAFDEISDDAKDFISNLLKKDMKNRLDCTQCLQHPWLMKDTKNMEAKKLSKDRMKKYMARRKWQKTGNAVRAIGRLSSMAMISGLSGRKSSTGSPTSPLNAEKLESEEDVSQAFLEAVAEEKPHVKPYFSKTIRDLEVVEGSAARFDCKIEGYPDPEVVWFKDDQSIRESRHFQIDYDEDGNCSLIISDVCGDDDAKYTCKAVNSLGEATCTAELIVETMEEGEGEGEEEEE

## O=C(N[C@@H](C1CC1)C(F)(F)F)c1cc(-c2cnn3cc(-c4ccc(F)cc4)cnc23)cs1
[1]
  inhibition: 5%
[2]
  inhibition: 29%
[3]
  fold change (FC): 0
[4]
  inhibition: 6%

## CC(C)[C@H](NC(=O)c1cc(-c2cnn3cc(-c4ccc(OCCN5CCCCC5)cc4)cnc23)cs1)C(F)(F)F
[5]
  fold change (FC): 0.1
[6]
  fold change (FC): 0
[7]
  inhibition: 35%

## CNC(=O)c1ccccc1Oc1nc(Nc2cc(OC)c(OC)c(OC)c2)ncc1Br
[8]
  fold change (FC): 0
[9]
  inhibition: 0%
[10]
  inhibition: 19%
[11]
  inhibition: 0%
